MC4R antagonist – MC4R antagonists of cAMP signaling, primary screen, cell-based, TR-FRET, antagonist arm of biased-ligand search; MC4R-expressing cells, MTII-stimulated cAMP, LANCE TR-FRET; AID 540295, 2011; inhibition, % at 6.5 µM; hit rate 0.48% among 360,000;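 active = inhibition above its plate's cutoff, the mean of tested wells on that plate plus 3 SD, cut at about 29% in these data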;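 also: 0% = Melanotan II alone and 100% = Melanotan II plus saturating MCL0020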
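Assay system: U2OS-MC4R stable cell line; Also added: Melanotan II; Technique: Eu-cAMP/anti-cAMP TR-FRET, emission 671 nm; Times: 30-min compound, 1-h challenge, 1-h detection, room temperature.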
sPLA2-III inh – human group III sPLA2 inhibitors, primary screen, biochemical, QFRET, BODIPY PC-A2 liposome substrate; AID 743126, 2013; hit rate 0.56% among 370,000; QFRET BODIPY PC-A2 liposome hydrolysis, fluorescence; inhibition, % at 12.2 µM; Group 3 secretory phospholipase A2 (Homo sapiens), Q9NZ20;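 active = inhibition above mean plus 3 SD of compounds lying within the high and low control bounds, cut at about 19% in these data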;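 also: 0% = median of test compound wells and 100% = no enzyme DMSO wells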
Bfl-1 A1 inh – caspase 3/7 activation in MEF A1-2A-BIM cells, primary screen, A1 inhibitor project, cell-based, luminescence, HTS. AID 2462, 2010. hit rate 0.066% among 330,000. Caspase-Glo 3/7 luminescence, 3 h; percent of clofoctol response, vehicle zero. caspase activation, % (no concentration beside the values);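 active = over half of replicate activation scores above 10%, or exactly half above 10 with the replicate mean above 10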
MC4R ag barr – MC4R agonists recruiting beta-arrestin, primary screen, cell-based, luminescence, agonist arm of biased-ligand search; activation, % at 8.9 µM; U2OS MC4R beta-arrestin complementation; percent of melanotan II response, DMSO zero; hit rate 0.98% among 360,000;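 active = activation above a per-plate cutoff, the mean activation of sample wells on that plate plus 3 SD, cut at about 8% in these data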
NTR1 agonist – agonists of human NTR1, primary screen, imaging, U2OS cells, beta-arrestin-GFP, high content; NTR1-U2OS beta-arrestin-GFP spot imaging, agonist mode; activation, % at 20 µM; hit rate 0.17% among 330,000;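 active = activation at or above 40% of the spot to cytoplasm intensity ratio, with at least 20 cells analyzed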;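 also: 0% = DMSO without peptide and 100% = 100 nM NTR1 peptide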
Target sequence (P30989 whole entry, looked up): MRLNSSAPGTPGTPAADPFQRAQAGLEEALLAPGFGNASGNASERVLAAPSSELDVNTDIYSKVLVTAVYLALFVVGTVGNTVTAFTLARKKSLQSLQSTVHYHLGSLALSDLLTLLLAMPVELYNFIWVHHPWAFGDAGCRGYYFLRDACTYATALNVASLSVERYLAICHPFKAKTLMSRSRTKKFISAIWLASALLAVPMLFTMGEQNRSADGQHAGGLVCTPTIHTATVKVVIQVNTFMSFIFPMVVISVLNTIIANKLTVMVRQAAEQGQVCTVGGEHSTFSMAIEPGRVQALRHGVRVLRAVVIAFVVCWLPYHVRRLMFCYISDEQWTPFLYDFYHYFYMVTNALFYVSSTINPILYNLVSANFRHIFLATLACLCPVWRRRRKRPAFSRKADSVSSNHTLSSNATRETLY
Granule exo inh – LAMP-1 surface exposure blockers, TALL-104 cells – cell-based, flow cytometry, MLPCN library, primary screen; TALL-104 LAMP-1 surface exposure; cells stimulated with thapsigargin and PMA; inhibition, % at 10 µM; hit rate 0.66% among 360,000; AID 651702, 2012;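 active = inhibition above about 55%, limit read from the data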
cAMP nonselect – nonselective cAMP signaling inhibitors, parental cells, counter-screen for MC4R biased antagonist project, cell-based, TR-FRET, U2OS, forskolin, triplicate. inhibition, % at 6.5 µM. shares compounds with MC4R antagonist. hit rate 26% among 1,600. LANCE TR-FRET;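 active = mean inhibition over triplicates above the low-control well mean plus 3 SD, set per campaign, cut at about 13% in these data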;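 also: signal is single emission at 671 nm which falls as cellular cAMP rises; 0% = forskolin-stimulated wells and 100% = buffer without forskolin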
MC4R antag conf – MC4R cAMP antagonists, retest, confirmation, cell-based, TR-FRET. hit rate 27% among 1,600. inhibition, % at 6.5 µM. shares compounds with MC4R antagonist. AID 602195, 2012. MC4R-expressing cells, MTII-stimulated cAMP; in the data active = inhibition above about 29%;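 also: 0% = agonist stimulated wells alone and 100% = agonist stimulated wells plus saturating reference antagonist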
* marks the source's active call; other numbers are inactive results; x = not tested or not shown; + = active, no number. Compounds with a hit are over-represented: about 2.5% of the library has one in this group of screens.

SMILES	MC4R antagonist	sPLA2-III inh	Bfl-1 A1 inh	MC4R ag barr	NTR1 agonist	Granule exo inh	cAMP nonselect	MC4R antag conf
O=C(CCCCCN1C(=O)c2cccc([N+](=O)[O-])c2C1=O)NCCc1ccccc1	5	6	x	-1	x	-5	x	x
CCOC(=O)c1cnc2ccccc2c1Nc1cccc(C(=O)O)c1	39*	6	0	0	1	12	13*	20
Cc1ccc(NC(=O)c2cc(N3C(=O)C=CC3=O)ccc2Cl)cc1C	57*	7	0	-2	0	16	8	12
CC(C)C(=O)N1CCC2(CC1)Oc1ccc(Cl)cc1C(=O)C21CC(c2ccccc2)=NO1 (stereo not given)	29*	-9	1	-2	11	-3	2	14
COc1ccc2[nH]c3c(=S)nc[nH]c3c2c1	38*	7	0	-2	-1	-3	4	13
COc1ccc(N2CCN(C(=O)c3ccc(COc4ccc5c(C)cc(=O)oc5c4)cc3)CC2)cc1	31*	-5	-1	-3	-1	2	-5	-5
NC(=S)Nc1cccc(F)c1	29*	4	-1	1	2	-2	-3	-4
O=C(COC(=O)c1ccccc1C(=O)c1ccc(Cl)c([N+](=O)[O-])c1)NC1CC1	29*	-1	0	0	-1	-5	21*	-14
O=C(C(=O)N1CCN(C(=O)C2CCCC2)CC1)c1cccc(C(F)(F)F)c1	x	1	x	x	x	x	x	x
O=C(Nc1ccccc1)OC1CCC2CC1CCC2OC(=O)Nc1ccccc1 (stereo not given)	32*	-8	0	1	6	14	2	32*
CCCN(CC1CC1)C(=O)c1oc(=O)c2ccccc2c1-c1ccc(C)cc1	x	6	x	x	x	x	x	x
O=C(/C=C/c1cccs1)N1CCC2(CC1)Oc1ccc(Cl)cc1C(=O)C21CC(c2cccnc2)=NO1 (stereo not given)	29*	-6	0	-1	-2	6	-3	19
COc1ccccc1NC(=O)c1ccc(NC(=O)Cc2n[nH]c(=O)c3ccccc23)cc1	30*	-7	0	2	2	-4	5	1
COC(=O)C1CN(Cc2ccccc2)CCS(=O)(=O)N1Cc1ccccc1 (stereo not given)	x	-2	x	x	x	x	x	x
CCOC(=O)Cc1csc(NC(=O)CCN2C(=O)c3cccc([N+](=O)[O-])c3C2=O)n1	44*	6	0	1	-1	-7	8	10
Clc1cccc(Oc2ncccn2)c1	31*	2	1	1	2	-2	2	0
Cc1cccc(C)c1NC(=O)C1(C)CN(S(C)(=O)=O)CC(=O)N1Cc1cccs1 (stereo not given)	x	4	x	x	x	2	x	x
N/C(=N\OC(=O)COc1ccc([N+](=O)[O-])cc1)c1ccncc1	-5	6	0	2	0	-3	x	x
Cc1cccc2cc(C#N)c(SCC(=O)NCc3cccs3)nc12	39*	-3	-1	3	-1	-1	41*	80*
O=C(COC(=O)CNC(=O)c1ccc(Cl)cc1Cl)NCc1ccco1	31*	5	2	-2	0	0	11	43*
COC(=O)COc1ccc2c(=O)c(-c3ccccc3)coc2c1	44*	-7	-5	0	5	7	28*	52*
CCOC(=O)C1CCCN(S(=O)(=O)c2ccc3ccccc3c2)C1 (stereo not given)	-1	x	1	-2	4	-19	x	x
COc1ccc(-c2cc(NC(=O)Cc3c(C)[nH]c4ccccc34)ccc2Nc2cccnc2)cc1F	x	-25	x	x	x	x	x	x
O=C(COC(=O)c1ccc2c(=O)n3c(nc2c1)CCC3)Nc1ccc(OC(F)F)cc1	30*	4	0	-3	-1	-2	5	17
O=C(O)c1ccc(/C=C2\COc3ccccc3C2=O)cc1	36*	0	-3	-3	5	-5	5	6
SMILES	MC4R antagonist	sPLA2-III inh	Bfl-1 A1 inh	MC4R ag barr	NTR1 agonist	Granule exo inh	cAMP nonselect	MC4R antag conf
Cc1cc(C)nc(N/N=C/c2ccccc2)n1	1	x	-1	-3	-1	0	x	x
CCN(CC)CCNC(=O)c1cc(-c2ccc(Br)s2)nc2ccccc12	33*	-5	-1	5	2	0	7	-9
O=C(Cc1ccc(Cl)cc1)c1c[nH]c(C(=O)NCc2cccnc2)c1	32*	-3	0	-2	-1	1	2	1
Nn1c(SCC(=O)Nc2ccccc2-c2ccccc2)nnc1-c1cc(-c2ccccc2)n[nH]1	x	5	x	x	x	x	x	x
O=C(O)c1cc(-c2ccc(Br)s2)nc2ccccc12	+	-9	-2	0	-1	-8	185*	+
COc1ccc(-n2c(SCC(=O)Nc3cc(C)c(NC(=O)c4ccccc4)cc3OC)nnc2-c2ccco2)cc1	x	-8	x	x	x	x	x	x
O=C(Nc1ccccc1)Nc1ccccc1C(=O)NCC1CC1	-3	3	-6	5	-1	6	x	x
COc1ccc(-c2csc(NC(=O)c3cccc(N4C(=O)CCC4=O)c3)n2)cc1C	58*	5	0	0	11	24	18*	33*
Cc1ccc(NC(=O)COC(=O)/C=C/c2cccc(Cl)c2)cc1S(=O)(=O)N1CCOCC1	-1	-18	0	0	0	4	x	x
Cc1cccc(C)c1NC(=O)COc1ccccc1C(=O)Nc1ccc(Br)cn1	33*	8	2	3	12	1	50*	91*
CC(C)c1ccc(COC(=O)CN2C(=O)NC3(CCCCC3C)C2=O)cc1 (stereo not given)	4	-4	x	0	8	-5	x	x
COC(=O)[C@]12C[C@H](CC(=O)N3CCN(C(=O)C4CC4)CC3)C(=O)N(Cc3ccc(Cl)cc3Cl)C1=C[C@H](C(C)(C)C)O[C@@H]2C	x	-1	x	x	x	x	x	x
Cc1ccc(C)c(N2CCN(S(=O)(=O)c3cc4c(cc3C)NC(=O)CO4)CC2)c1	6	7	0	2	22	-5	x	x
